Assay results from PubChem BioAssay AID602220 (Southern Research Specialized Biocontainment Screening …, 2012).
Active and inactive are the calls of the source.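 How the source made its calls: active means at least 30% inhibition of the enzyme at any tested dose; inactive means the rest.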

Molecular target: M17 leucyl aminopeptidase (Plasmodium falciparum 3D7)
Assay: PfM17LAP leucine aminopeptidase inhibitors, dose response, counter-screen for PfM18AAP inhibitor project, biochemical, QFRET, set 2 (AID 602220)
Conditions: recombinant PfM17LAP, H-Leu-NHMec fluorogenic cleavage; for inhibition: at 100 µM (top of the series)
Method in brief: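 Test system: purified recombinant PfM17LAP, M17 leucine aminopeptidase of Plasmodium falciparum. Amount: 5 µg/mL enzyme. Schedule: 90 min reaction, room temperature. Technique: fluorescence of released NHMec, excitation 370 nm, emission 460 nm. Read-out basis: IC50 from 4-parameter fit of % inhibition, bounds fixed 0–100%. Control set: full reaction and no-enzyme background wells. Repeats: triplicate.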

| SMILES | IC50 [µM] | inhibition |
| --- | --- | --- |
| Oc1ccc(-c2csc(NC3CCCC3)n2)cc1O | 29.8 | – |
| Oc1ccc(CCNc2c3ccccc3nc3ccccc23)cc1O | 14.2 | – |
| Oc1ccc(-c2csc(Nc3ncccn3)n2)cc1O | 12.3 | – |
| CCc1ccc(NC(=O)Cc2nc(-c3ccc(O)c(O)c3)cs2)cc1 | 57.8 | – |
| COc1ccc(CCNC(c2ccccc2)c2ccccc2)cc1OC | – | inactive |

Results, then the compound that gave them:

| IC50 [µM] | inhibition | SMILES |
| --- | --- | --- |
| 29.4 | – | CN1CCN(c2nc(-c3ccc(O)c(O)c3)cs2)CC1 |
| – | inactive | COc1ccc(CCCN2CCN(C)CC2)cc1OC |
| 73.8 | – | CN1CCN(CCCc2ccc(O)c(O)c2)CC1 |
| 30.1 | – | Oc1ccc(CCNc2ccnc3ccccc23)cc1O |
| 94.3 | – | CN1CCN(CCc2ccc(O)c(O)c2)CC1 |
